Assay [1] concerns the target Dipeptidyl peptidase 4 (Homo sapiens, UniProt P27487). The experiment in a line: Inhibitory activity against dipeptidyl peptidase IV (DPP- IV). A digest of the protocol: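 Enzymatic activity was measured in intact cells (DPP-IV as a membrane-associated ecto enzyme) using glycyl-L-proline 4-methylcoumaryl-7-amide (Gly-Pro-AMC) as the substrate.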
Assay [2] addresses Aminopeptidase N (Homo sapiens, UniProt P15144). The experiment in a line: Inhibitory activity against aminopeptidase N assayed by the L-Ala-MCA method.

We go through 33 compounds from ChEMBL document CHEMBL1131596, “Novel potent nonpeptide aminopeptidase N inhibitors with a cyclic imide skeleton” (J Med Chem, 1998).

Molecules are shown by their SMILES.

Aminopeptidase N, sequence (P15144 whole entry): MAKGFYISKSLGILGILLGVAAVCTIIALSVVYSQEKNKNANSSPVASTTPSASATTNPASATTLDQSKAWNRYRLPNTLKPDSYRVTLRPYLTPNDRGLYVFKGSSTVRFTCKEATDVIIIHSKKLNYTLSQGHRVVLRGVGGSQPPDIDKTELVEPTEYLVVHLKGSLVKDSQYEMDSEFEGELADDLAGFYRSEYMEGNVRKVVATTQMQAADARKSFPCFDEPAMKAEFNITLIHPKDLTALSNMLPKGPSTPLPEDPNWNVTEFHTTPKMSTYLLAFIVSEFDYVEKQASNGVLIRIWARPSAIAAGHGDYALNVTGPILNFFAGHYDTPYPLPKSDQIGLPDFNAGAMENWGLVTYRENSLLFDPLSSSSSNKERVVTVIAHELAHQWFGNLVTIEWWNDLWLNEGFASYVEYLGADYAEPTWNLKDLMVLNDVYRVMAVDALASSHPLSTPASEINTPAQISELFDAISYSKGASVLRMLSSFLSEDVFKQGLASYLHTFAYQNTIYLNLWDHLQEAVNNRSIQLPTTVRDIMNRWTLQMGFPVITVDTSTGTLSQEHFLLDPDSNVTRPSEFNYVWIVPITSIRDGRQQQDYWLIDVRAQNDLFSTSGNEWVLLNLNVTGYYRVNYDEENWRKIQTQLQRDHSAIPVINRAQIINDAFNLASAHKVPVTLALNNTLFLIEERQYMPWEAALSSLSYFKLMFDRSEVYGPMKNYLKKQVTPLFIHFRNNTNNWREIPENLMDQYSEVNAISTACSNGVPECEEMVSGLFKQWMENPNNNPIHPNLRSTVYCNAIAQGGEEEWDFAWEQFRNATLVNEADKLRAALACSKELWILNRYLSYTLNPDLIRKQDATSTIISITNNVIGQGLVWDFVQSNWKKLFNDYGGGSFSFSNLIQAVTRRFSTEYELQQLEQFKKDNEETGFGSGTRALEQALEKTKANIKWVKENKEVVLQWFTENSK
Dipeptidyl peptidase 4, sequence (P27487 whole entry): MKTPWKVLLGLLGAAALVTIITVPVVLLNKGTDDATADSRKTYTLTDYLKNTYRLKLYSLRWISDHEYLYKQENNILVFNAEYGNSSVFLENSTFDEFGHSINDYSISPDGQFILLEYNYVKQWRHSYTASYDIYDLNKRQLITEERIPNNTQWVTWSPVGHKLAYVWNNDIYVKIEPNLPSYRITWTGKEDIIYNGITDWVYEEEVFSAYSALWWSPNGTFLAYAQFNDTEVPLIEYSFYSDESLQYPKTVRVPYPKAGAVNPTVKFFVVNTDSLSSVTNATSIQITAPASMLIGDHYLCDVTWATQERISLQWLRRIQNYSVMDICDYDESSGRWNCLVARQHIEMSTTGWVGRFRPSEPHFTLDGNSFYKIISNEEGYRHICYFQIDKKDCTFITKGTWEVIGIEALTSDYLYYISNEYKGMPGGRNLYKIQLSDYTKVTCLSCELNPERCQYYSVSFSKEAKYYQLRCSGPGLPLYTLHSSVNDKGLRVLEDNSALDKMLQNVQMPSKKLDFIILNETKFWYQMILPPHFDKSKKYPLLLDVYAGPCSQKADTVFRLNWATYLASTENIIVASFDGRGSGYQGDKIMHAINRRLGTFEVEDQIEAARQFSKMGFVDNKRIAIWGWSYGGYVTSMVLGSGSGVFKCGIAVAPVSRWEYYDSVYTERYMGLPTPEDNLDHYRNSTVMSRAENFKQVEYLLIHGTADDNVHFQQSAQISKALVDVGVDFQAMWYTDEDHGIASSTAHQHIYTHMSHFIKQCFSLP

In the case of `CC(C)c1cccc(C(C)C)c1N1C(=O)Cc2ccccc2C1=O`, the IC50 (usually the concentration that inhibits the measured activity by half) in assay [1] was over 311 µM; in assay [2] it was 10.9 µM. As for `CC(C)c1cccc(C(C)C)c1N1C(=O)c2ccc(O)cc2C1=O`, the IC50 in assay [1] is 65.9 µM. Turning to `CCc1cccc(CC)c1N1C(=O)c2ccccc2C1=O`, the IC50 is over 358 µM in assay [1] and 303 µM in assay [2]. The matching figures for `CC(C)c1ccc(N2C(=O)Cc3ccccc3C2=O)cc1`: over 358 µM and over 358 µM.

`O=C1Cc2ccccc2C(=O)N1c1c(Cl)cccc1Cl`: the IC50 in assay [1] is over 327 µM; in assay [2] it was 144 µM. On the same counts, the results for `CSc1ccccc1N1C(=O)Cc2ccccc2C1=O` are over 353 µM and 3.18 µM.

On to `CCc1cccc(CC)c1N1C(=O)c2ccc([N+](=O)[O-])cc2C1=O`, for which the IC50 in assay [1] and in assay [2] was over 308 µM each time.

Compound `CC(C)c1cccc(C(C)C)c1N1C(=O)c2ccccc2C1=O` displayed an IC50 in assay [2] of over 325 µM. In turn, `Cc1cccc(C)c1N1C(=O)c2cccc(O)c2C1=O` had a 50% inhibitory concentration (IC50) in assay [2] of 265 µM.

Consider `CC(C)c1ccccc1N1C(=O)Cc2ccccc2C1=O`, for which the results for the 50% inhibitory concentration (IC50) in assay [1] and in assay [2] were over 358 µM and 194 µM, respectively.

In turn, `Cc1cccc(C)c1N1C(=O)c2ccccc2C1=O` returned an IC50 in assay [2] of over 398 µM. Consider `Cc1ccc(C)c(N2C(=O)Cc3ccccc3C2=O)c1`, for which the IC50 was over 377 µM in assay [1] and 60.3 µM in assay [2]. For the compound `Cc1ccc(N2C(=O)Cc3ccccc3C2=O)c(C)c1`, the concentration for half-maximal inhibition (IC50) is over 377 µM in assay [1] and 187 µM in assay [2]. For `CCc1cccc(CC)c1N1C(=O)Cc2ccccc2C1=O`, the IC50 in assay [1] is over 341 µM. Compound `CC(C)C[C@H](NC(=O)C(O)[C@H](N)Cc1ccccc1)C(=O)O` (single isomer, unassigned) [UBENIMEX] registered an IC50 in assay [1] of over 324 µM. Consider `Cc1cccc(C)c1N1C(=O)Cc2ccccc2C1=O`, for which the half-maximal inhibitory concentration (IC50) is over 377 µM in assay [1] and 157 µM in assay [2]. As for `CC(C)c1cccc(C(C)C)c1N1C(=O)c2cccc(N)c2C1=O`, the half-inhibitory concentration (IC50) in assay [2] is 20.8 µM. `CC(C)c1cccc(C(C)C)c1N1C(=O)c2cc3ccccc3cc2C1=O` yielded a half-maximal inhibitory concentration (IC50) in assay [2] of over 280 µM. In assay [1], `Cc1cccc(C)c1N1C(=O)c2ccc(O)cc2C1=O` gave an IC50 of 74.1 µM.

In assay [1], `Cc1cccc(C)c1N1C(=O)c2ccc(N)cc2C1=O` showed an IC50 of 87.9 µM. For `CCc1ccccc1N1C(=O)Cc2ccccc2C1=O`, the figures for the IC50 in assay [1] and in assay [2] were over 377 µM and 67.1 µM, respectively. In the case of `CC(C)c1cccc(C(C)C)c1N1C(=O)c2ccc(N)cc2C1=O`, in assay [1], the half-inhibitory concentration (IC50) is 251 µM.

Take `O=C([C@@H]1CCCN1)N1CCC[C@H]1B(O)O`: the figures for the IC50 in assay [1] and in assay [2] were 86.3 µM and over 472 µM, respectively. `O=C1Cc2ccccc2C(=O)N1c1ccccc1`: the half-inhibitory concentration (IC50) was over 421 µM in assay [1] and 395 µM in assay [2]. The compound `CC(C)c1cccc(C(C)C)c1N1C(=O)c2cccc([N+](=O)[O-])c2C1=O` gave a 50% inhibitory concentration (IC50) in assay [2] of over 284 µM. In the case of `COc1ccccc1N1C(=O)Cc2ccccc2C1=O`, the IC50 was over 374 µM in assay [1] and 110 µM in assay [2]. Regarding `CC(C)c1cccc(C(C)C)c1N1C(=O)c2cccc(O)c2C1=O`, half-maximal inhibition in assay [1] (IC50) was put at 43.6 µM. Consider `Cc1cccc(N2C(=O)Cc3ccccc3C2=O)c1C`, for which the results for the IC50 in assay [1] and in assay [2] were over 377 µM and 113 µM, respectively. With `Cc1cc(C)cc(N2C(=O)Cc3ccccc3C2=O)c1`, the IC50 was over 377 µM in assay [1] and 23.4 µM in assay [2]. With `CCc1cccc(CC)c1N1C(=O)c2ccc(O)cc2C1=O`, half-maximal inhibition in assay [1] (IC50) was put at 43.3 µM.

As to `Cc1cccc(C)c1N1C(=O)c2cccc(N)c2C1=O`, the IC50 in assay [1] and in assay [2] was over 376 µM each time.

In turn, `CC(C)c1cccc(C(C)C)c1N1C(=O)c2ccc([N+](=O)[O-])cc2C1=O` had a half-maximal inhibitory concentration (IC50) in assay [2] of over 284 µM. On to `CCCCC[C@H](CC(=O)NO)C(=O)N[C@H](C(=O)N1CCC[C@H]1CO)C(C)C` [ACTINONIN], for which the figures for the concentration for half-maximal inhibition (IC50) in assay [1] and in assay [2] were over 259 µM and 0.83 µM, respectively.
